# Source: ChEMBL document CHEMBL4706495, “A novel class of small molecule inhibitors with radioprotective properties” (Eur J Med Chem, 2020)
# Legend:
# Jurkat [1] = assay: Cytotoxicity against human Jurkat cells assessed as cell viability at 10 uM measured after 48 hrs by WST-1 assay relative to control; type: functional; conditions: read-out: Activity
# Summary of the method: (§1)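 Ten-line human panel (9 cancer, 1 non-cancerous). Cells were seeded at a pre-established optimal density (500–30 × 10³ per well) and settled overnight. Compounds came from 10 mM DMSO stocks and were tested at two concentrations. WST-1 readout followed the manufacturer's protocol at the end of cultivation. Viability is expressed as % of untreated control cells, mean of three independent experiments.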
# MOLT-4 [2] = assay: Cytotoxicity against human MOLT-4 cells assessed as cell viability at 10 uM measured after 48 hrs by WST-1 assay relative to control; type: functional; conditions: read-out: Activity; summary of the method: as §1
# A549 [3] = assay: Cytotoxicity against human A549 cells assessed as cell viability at 100 uM measured after 48 hrs by WST-1 assay relative to control; type: functional; conditions: read-out: Activity; summary of the method: as §1
# HeLa [4] = assay: Cytotoxicity against human HeLa cells assessed as cell viability at 100 uM measured after 48 hrs by WST-1 assay relative to control; type: functional; conditions: read-out: Activity; summary of the method: as §1
# MCF7 [5] = assay: Cytotoxicity against human MCF7 cells assessed as cell viability at 10 uM measured after 48 hrs by WST-1 assay relative to control; type: functional; conditions: read-out: Activity; summary of the method: as §1
# A2780 [6] = assay: Cytotoxicity against human A2780 cells assessed as cell viability at 10 uM measured after 48 hrs by WST-1 assay relative to control; type: functional; conditions: read-out: Activity; summary of the method: as §1
# Jurkat [7] = assay: Cytotoxicity against human Jurkat cells assessed as cell viability at 100 uM measured after 48 hrs by WST-1 assay relative to control; type: functional; conditions: read-out: Activity; summary of the method: as §1
# MOLT-4 [8] = assay: Radioprotective activity against gamma irradiation-induced apoptosis in human MOLT-4 cells assessed as viable cells at 100 uM pretreated with compound for 1 hr followed by gamma irradiation and measured after 24 hrs by annexinV/propidium iodide staining based flow cytometry (reference value: 40 %); type: functional; conditions: MOLT-4, light or radiation study, time 25 hrs, read-out: Activity
# [9] = Cytotoxicity against human MRC5 cells assessed as cell viability at 10 uM measured after 48 hrs by WST-1 assay relative to control; type: cell-based; conditions: read-out: Activity; summary of the method: as §1
# PANC-1 [10] = assay: Cytotoxicity against human PANC-1 cells assessed as cell viability at 10 uM measured after 48 hrs by WST-1 assay relative to control; type: functional; conditions: read-out: Activity; summary of the method: as §1
# HeLa [11] = assay: Cytotoxicity against human HeLa cells assessed as cell viability at 10 uM measured after 48 hrs by WST-1 assay relative to control; type: functional; conditions: read-out: Activity; summary of the method: as §1
# MCF7 [12] = assay: Cytotoxicity against human MCF7 cells assessed as cell viability at 100 uM measured after 48 hrs by WST-1 assay relative to control; type: functional; conditions: read-out: Activity; summary of the method: as §1
# PANC-1 [13] = assay: Cytotoxicity against human PANC-1 cells assessed as cell viability at 100 uM measured after 48 hrs by WST-1 assay relative to control; type: functional; conditions: read-out: Activity; summary of the method: as §1
# A549 [14] = assay: Cytotoxicity against human A549 cells assessed as maximum tolerated concentration incubated for 24 hrs by MTT assay; type: functional
# Summary of the method: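 A-549 cells in DMEM with 10% FBS and 1% penicillin-streptomycin, left to attach overnight. Compounds made up in PBS, serially diluted in DMEM, incubated 24 h, then viability read by MTT reduction against untreated controls on each plate. MTC taken as the highest concentration showing no significant difference from non-treated control (t-test).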
# SAOS-2 [15] = assay: Cytotoxicity against human SAOS-2 cells assessed as cell viability at 100 uM measured after 48 hrs by WST-1 assay relative to control; type: functional; conditions: read-out: Activity; summary of the method: as §1
# SAOS-2 [16] = assay: Cytotoxicity against human SAOS-2 cells assessed as cell viability at 10 uM measured after 48 hrs by WST-1 assay relative to control; type: functional; conditions: read-out: Activity; summary of the method: as §1
# MOLT-4 [17] = assay: Cytotoxicity against human MOLT-4 cells assessed as cell viability at 100 uM measured after 48 hrs by WST-1 assay relative to control; type: functional; conditions: read-out: Activity; summary of the method: as §1
# A2780 [18] = assay: Cytotoxicity against human A2780 cells assessed as cell viability at 100 uM measured after 48 hrs by WST-1 assay relative to control; type: functional; conditions: read-out: Activity; summary of the method: as §1
# [19] = Cytotoxicity against human MRC5 cells assessed as cell viability at 100 uM measured after 48 hrs by WST-1 assay relative to control; type: cell-based; conditions: read-out: Activity; summary of the method: as §1
# HT-29 [20] = assay: Cytotoxicity against human HT-29 cells assessed as cell viability at 10 uM measured after 48 hrs by WST-1 assay relative to control; type: functional; conditions: read-out: Activity; summary of the method: as §1
# A549 [21] = assay: Cytotoxicity against human A549 cells assessed as cell viability at 10 uM measured after 48 hrs by WST-1 assay relative to control; type: functional; conditions: read-out: Activity; summary of the method: as §1
# A549 [22] = assay: Cytotoxicity against human A549 cells assessed as reduction in cell viability incubated for 24 hrs by MTT assay; type: functional, cell-based; conditions: A549, 24 h
# Summary of the method: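 A-549 cells in DMEM with 10% FBS and 1% penicillin-streptomycin were attached overnight. Compounds were prepared in PBS and serially diluted in DMEM, then incubated 24 h. Viability was read by colorimetric MTT reduction against an untreated control on each plate (100%). IC50 came from four-parameter nonlinear regression of the log concentration-response curve, mean ± SEM. MTC is the highest concentration not differing from control (t-test).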
# HT-29 [23] = assay: Cytotoxicity against human HT-29 cells assessed as cell viability at 100 uM measured after 48 hrs by WST-1 assay relative to control; type: functional; conditions: read-out: Activity; summary of the method: as §1
SMILES,viability at 10 µM (Jurkat [1]),viability at 10 µM (MOLT-4 [2]),viability at 100 µM (A549 [3]),viability at 100 µM (HeLa [4]),viability at 10 µM (MCF7 [5]),viability at 10 µM (A2780 [6]),viability at 100 µM (Jurkat [7]),viability at 100 µM (MOLT-4 [8]),"viability at 48 h, 10 µM [9]",viability at 10 µM (PANC-1 [10]),viability at 10 µM (HeLa [11]),viability at 100 µM (MCF7 [12]),viability at 100 µM (PANC-1 [13]),MTD (A549 [14]),viability at 100 µM (SAOS-2 [15]),viability at 10 µM (SAOS-2 [16]),viability at 100 µM (MOLT-4 [17]),viability at 100 µM (A2780 [18]),"viability at 48 h, 100 µM [19]",viability at 10 µM (HT-29 [20]),further results
Cc1ccc(C(C)C)c(OCC(O)CN2CCN(CCO)CC2)c1 (centres undefined),97%,87%,114%,132%,100%,100%,98%,58%,102%,91%,105%,85%,125%,0.16 mM,109%,93%,90%,90%,90%,93%,viability at 10 µM (A549 [21]): 90%; IC50 (A549 [22]): 360 µM; viability at 100 µM (HT-29 [23]): 64%
Cc1ccc(OCC(O)CN2CCN(CCO)CC2)cc1 (centres undefined),101%,103%,110%,101%,107%,97%,97%,58%,112%,102%,100%,100%,99%,0.29 mM,83%,102%,103%,94%,100%,98%,viability at 10 µM (A549 [21]): 106%; IC50 (A549 [22]): 2430 µM; viability at 100 µM (HT-29 [23]): 107%
OCCN1CCN(CC(O)COc2ccc3ccccc3c2)CC1 (centres undefined),97%,109%,102%,116%,93%,99%,96%,65%,103%,101%,109%,93%,95%,0.02 mM,91%,98%,100%,91%,98%,92%,viability at 10 µM (A549 [21]): 102%; IC50 (A549 [22]): 310 µM; viability at 100 µM (HT-29 [23]): 103%
